Common to all, as to assay type: cell-based
Experiment [1] concerns the target T1, rat P2X2 receptor (rP2X2R) WT (Rattus norvegicus, UniProt P49653).
T1 sequence (P49653 1-472): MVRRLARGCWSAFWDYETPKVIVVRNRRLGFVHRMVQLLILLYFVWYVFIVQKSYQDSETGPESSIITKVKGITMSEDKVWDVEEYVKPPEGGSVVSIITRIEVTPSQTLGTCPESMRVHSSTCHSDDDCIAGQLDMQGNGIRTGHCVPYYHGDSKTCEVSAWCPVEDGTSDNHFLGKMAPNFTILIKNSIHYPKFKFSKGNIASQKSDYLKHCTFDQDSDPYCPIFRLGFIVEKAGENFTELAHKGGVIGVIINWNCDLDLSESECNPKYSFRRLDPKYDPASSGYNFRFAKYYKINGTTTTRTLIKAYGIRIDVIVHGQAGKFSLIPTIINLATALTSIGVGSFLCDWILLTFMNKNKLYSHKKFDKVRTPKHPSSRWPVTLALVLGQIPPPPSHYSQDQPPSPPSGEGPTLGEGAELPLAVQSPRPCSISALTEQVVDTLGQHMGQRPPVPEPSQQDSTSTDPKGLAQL
To be noted: for Macroscopic currents elicited (in words) / Efficacy (in words) / Apparent affinity / potency (in words): WT P2X2Rs; for Macroscopic currents elicited (in words): concentrations of up to 1 mM; for Efficacy (in words) / Apparent affinity / potency (in words): compared with ATP; for Fold increase in EC50 (reduced apparent affinity) compared with ATP: agonist versus ATP; for Imax agonist/Imax ATP (%): maximal current compared to that elicited by 1 mM of ATP, same cell; for Reduction in efficacy: relative to ATP. An outline of the steps:
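Collagenase-digested Xenopus oocytes were injected with WT rP2X2 mRNA (30 ng) and kept in L-15 at 18°C. Two-electrode voltage clamp was done 1–2 days later at −40 mV in ND96 (pH 7.4). Agonists were freshly dissolved in ND96 at pH 7.4. Responses were normalised to 1 mM ATP current in the same cell, and Hill fits gave EC50 and nH. Relative efficacy is the agonist maximal current versus 1 mM ATP. Results are mean ± SEM, compared by one-way ANOVA with Dunnett's test.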

Experiment [2] has as its target T2, rP2X2 Val70Vah (Rattus norvegicus, UniProt P49653).
T2 sequence (P49653 1-472): T1 sequence (P49653 1-472)
The experiment can be described thus: Two-electrode voltage clamp, oocytes expressing rP2X2 Val70Vah.

Experiment [3] deals with T3, rP2X2 Ile185Val (Rattus norvegicus, UniProt P49653, I185V).
T3 sequence (P49653 1-472 I185V): T1 sequence (P49653 1-472) with I185V
The experiment can be described thus: Two-electrode voltage clamp, oocytes expressing rP2X2 Ile185Val. An outline of the steps: (§1)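 Mutations were made by site-directed mutagenesis. Xenopus oocytes were injected with rP2X2 mRNA and incubated in L-15 at 18°C. Two-electrode voltage clamp was done 1–2 days later at −40 mV under ND96 perfusion (pH 7.4). ATP concentration-response currents were normalised and fitted to a one-component Hill equation for EC50 and Hill coefficient. Results are mean ± SEM, tested by one-way ANOVA with Dunnett's test against WT.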
Background: Two-electrode voltage clamp holds a large cell at a set potential and records current.

Experiment [4] concerns the target T4, rP2X2 Thr184Ser (Rattus norvegicus, UniProt P49653, T184S).
T4 sequence (P49653 1-472 T184S): T1 sequence (P49653 1-472) with T184S
The experiment can be described thus: Two-electrode voltage clamp, oocytes expressing rP2X2 Thr184Ser. An outline of the steps:
as §1

Experiment [5] concerns the target T5, rP2X2 Ile185Vah (Rattus norvegicus, UniProt P49653).
T5 sequence (P49653 1-472): T1 sequence (P49653 1-472)
The experiment can be described thus: Two-electrode voltage clamp, oocytes expressing rP2X2 Ile185Vah. To be noted: Ile185Vah, mean ± SEM. An outline of the steps:
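The backbone ester was introduced by nonsense suppression. TAG-mutant rP2X2 mRNA was co-injected into Xenopus oocytes with tRNA enzymatically aminoacylated with 2-hydroxyisovaleric acid. Uncharged tRNA co-injection served as the negative control. After incubation at 18°C, two-electrode voltage clamp was done at −40 mV in ND96 (pH 7.4). ATP concentration-response data were normalised and Hill-fitted for EC50 and nH, given as mean ± SEM.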

The target in experiment [6] is T6, rP2X2 Thr184Val (Rattus norvegicus, UniProt P49653, T184V).
T6 sequence (P49653 1-472 T184V): T1 sequence (P49653 1-472) with T184V
The experiment can be described thus: Two-electrode voltage clamp, oocytes expressing rP2X2 Thr184Val. The essentials:
as §1

The target of experiment [7] is T7, rP2X2-3T receptors (Rattus norvegicus, UniProt P49653, C348T/C430T/C9T).
T7 sequence (P49653 1-472 C9T/C348T/C430T): T1 sequence (P49653 1-472) with C9T, C348T, C430T
The experiment can be described thus: Single channel outside-out patch-clamp recordings, HEK-293 cells. The conditions noted are these: agonist 1 µM, mean ± SEM. An outline of the steps:
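HEK-293 cells were co-transfected by calcium phosphate with rP2X2-3T DNA plus GFP DNA to mark transfected cells, then recorded within 24 h. Outside-out patches were held at −120 mV. Pipette contained 147 NaF, 10 EGTA and 10 HEPES (mM, pH 7.3). Agonist at 1, 10 or 100 µM in extracellular saline (pH 7.3) was applied by fast perfusion for 10 s per 12-s sweep, at 1-min intervals. Amplitudes came from Gaussian fits to all-points histograms, with 2–5 sweeps averaged per patch.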

The mark [8] stands for this setting: WT rP2X2R, Xenopus oocytes, −40 mV, mean ± SEM.

Residue numbers refer to the chain shown, from its start. Entries after “also recorded” stand apart in the source; their conditions may differ. Where two headings read alike, the source gives them in different places.

Regarding `Nc1ncnc2c1ncn2[C@@H](CO)O[C@@H](CO)COP(=O)(O)OP(=O)(O)OP(=O)(O)O` [UNA-ATP, unlocked nucleic acid–ATP], the “Macroscopic currents elicited (in words)” value in experiment [1] is given as “failed to elicit macroscopic currents; also recorded: does not elicit macroscopic current responses; also recorded: did not act as an agonist”.

The term EC50 denotes the concentration needed to bring the measured effect to its halfway point. A low value points to greater potency. Take `O=c1ccn([C@@H]2O[C@H](COP(=O)(O)OP(=O)(O)OP(=O)(O)O)[C@@H](O)[C@H]2O)c(=O)[nH]1` [UTP, uridine 5′-triphosphate]: in experiment [1], the EC50 came to 12000 µM and the “Efficacy (in words)” value is reported as “significantly reduced efficacy”. Moreover, the “Fold increase in EC50 (reduced apparent affinity) compared with ATP” value in experiment [1] (WT rP2X2R) amounted to 400 fold.

Regarding `Nc1ccn([C@@H]2O[C@H](COP(=O)(O)OP(=O)(O)OP(=O)(O)O)[C@@H](O)[C@H]2O)c(=O)n1` [CTP, Cytidine 5′-triphosphate], the “nH (Hill coefficient)” value in experiment [2] (Val70Vah) is reported as 2.6 ± 0.1. Further, the “Fold increase in EC50, Val70Vah versus WT” value in experiment [2] (Val70Vah compared with WT) is “fivefold”. Further, the EC50 in experiment [2] (Val70Vah, mean ± SEM) was found to be 2000 µM; in experiment [3] it was 144 ± 30 µM; in experiment [4], 156 ± 30 µM; in experiment [5] it was 1100 µM; in experiment [1], 370 ± 30 µM; in experiment [6], 11700 µM. In experiment [1], the “Efficacy (in words)” value is given as “did not alter efficacy; also recorded: ATP-like efficacy”. Moreover, the “Imax agonist/Imax ATP (%)” value in experiment [1] (WT rP2X2R) is listed as 105 ± 4%. Further, the “Fold increase in EC50 (reduction in sensitivity), Thr184Val versus WT” value in experiment [6] (Thr184Val compared with WT) is recorded as around 30 fold.

For `Nc1ncnc2c1ncn2[C@@H]1O[C@H](COP(=O)(O)OP(=O)(O)OP(=O)(O)O)[C@@H](O)[C@@H]1O` [Ara-ATP, Ara-adenosine 5′-triphosphate], in experiment [1], the “Apparent affinity / potency (in words)” value is “lower apparent affinity than ATP” and the “Efficacy (in words)” value is reported as “greatly reduced efficacy”. Further, the EC50 in experiment [1] (setting [8]) was above 100 µM.

In experiment [1], `Nc1ncnc2c1ncn2[C@@H]1O[C@H](COP(=O)(O)OP(=O)(O)OP(=O)(O)O)[C@@H](O)[C@H]1F` [C2′-F-dATP, 2′-fluoro-2′-deoxyadenosine-5′-triphosphate] came in with a half-maximal effective concentration (EC50) of 52 ± 6 µM. In experiment [1] (WT rP2X2R), the “Fold increase in EC50 (reduced apparent affinity) compared with ATP” value is “twofold”, the Reduction in efficacy is on record as around 40% and the “Imax agonist/Imax ATP (%)” value is on record as 60 ± 2%. Also, the “nH (Hill coefficient)” value in experiment [1] (WT rP2X2R, mean ± SEM) stood at 2.1 ± 0.1.

Consider `Nc1ncnc2c1ncn2[C@@H]1O[C@H](COP(=O)(O)OP(=O)(O)OP(=O)(O)O)C[C@H]1O` [C3′-dATP, 3′-deoxyadenosine-5′-triphosphate], for which the EC50 in experiment [1] was 83 ± 4 µM. Also, in experiment [1] (WT rP2X2R), the “Fold increase in EC50 (reduced apparent affinity) compared with ATP” value is reported as “threefold”, the Reduction in efficacy was around 30% and the “Imax agonist/Imax ATP (%)” value was 67 ± 2%. Moreover, the “nH (Hill coefficient)” value in experiment [1] (WT rP2X2R, mean ± SEM) came to 2.6 ± 0.1.

The molecule `Nc1ncnc2c1ncn2[C@H]1C[C@H](O)[C@@H](COP(=O)(O)OP(=O)(O)OP(=O)(O)O)O1` [C2′-dATP, 2′-deoxyadenosine-5′-triphosphate] yielded an EC50 in experiment [1] above 300 µM.

In the case of `Nc1ncnc2c1ncn2[C@H]1CC[C@@H](COP(=O)(O)OP(=O)(O)OP(=O)(O)O)O1` [C2′-C3′-ddATP, 2′,3′-dideoxyadenosine-5′-triphosphate], the “Apparent affinity / potency (in words)” value in experiment [1] was “even less potent agonist; also recorded: further decreased apparent affinity and efficacy”.

Take `O=P(O)(O)OP(=O)(O)OP(=O)(O)OC[C@H]1O[C@@H](n2cnc3c(O)ncnc32)[C@H](O)[C@@H]1O` [ITP, Inosine 5′-triphosphate]: in experiment [1], the “Macroscopic currents elicited (in words)” value is listed as “failed to evoke any currents”.

For the molecule `Nc1ncnc2c1ncn2[C@@H]1O[C@@]2(COP(=O)(O)OP(=O)(O)OP(=O)(O)O)CO[C@@H]1[C@@H]2O` [LNA-ATP, locked nucleic acid–ATP], the “SDopen (SD of the open state amplitude)” value in experiment [7] worked out at 1.03 ± 0.1. This molecule also registered a Unitary current in experiment [7] (outside-out patch, −120 mV) of −3.58 ± 0.4 pA. Besides, in experiment [1], the “Apparent affinity / potency (in words)” value is listed as “apparent affinity indistinguishable from ATP; also recorded: ATP-like apparent affinity” and the “Efficacy (in words)” value is given as “significantly reduced efficacy; also recorded: only a minor decrease in efficacy”. For the same molecule, the midpoint of the response in experiment [1] (setting [8]), the EC50, lay at 27 ± 1 µM. Further, in experiment [1] (WT rP2X2R, mean ± SEM), the “nH (Hill coefficient)” value turned out to be 1.8 ± 0.1. For the same molecule, in experiment [1] (WT rP2X2R), the “Imax agonist/Imax ATP (%)” value is 66 ± 1%.
